Test results taken from ChEMBL document CHEMBL1145949, “Constrained derivatives of stylostatin 1. 1. Synthesis and biological evaluation as potential anticancer agents” (2003).

What was measured:
[1] = Growth inhibition effect against prostate tumor IGROV cells; format: functional, Homo sapiens
How it was run: (§1)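 SRB colorimetric growth assay. Cells seeded at 5 × 10^3 per well in RPMI, attached 18 h in drug-free medium, then sample added (dissolved in DMSO/H₂O 3:7) for 48-72 h. Fixed with cold 50% TCA, 60 min, 4 °C; stained with 0.4% SRB in 1% acetic acid, 10 min RT; bound dye solubilized in Tris, OD 490 nm. GI50 from 100 × [(T − T0)/(C − T0)] = 50.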

[2] = Growth inhibition effect against colon LOVO cells; format: functional, Homo sapiens; how it was run: as §1
[3] = Growth inhibition effect against […] HT-29 cells; format: functional, Homo sapiens; how it was run: as §1
[4] = Growth inhibition effect against ovarian tumor SK-BR-3 cells; format: functional, Homo sapiens; how it was run: as §1
[5] = Growth inhibition effect against prostate tumor DU-145 cells; format: functional, Homo sapiens; how it was run: as §1
[6] = Growth inhibition effect against prostate tumor SKOV-3 cells; format: functional, Homo sapiens, SK-OV-3; how it was run: as §1
[7] = Growth inhibition effect against melanoma MEL-28 cells; format: functional, Homo sapiens; how it was run: as §1
[8] = Growth inhibition effect against prostate tumor LN-caP cells; format: functional, Homo sapiens; how it was run: as §1
[9] = Growth inhibition effect against pancreas PANC-1 cells; format: functional, Homo sapiens; how it was run: as §1
K562 = assay: Growth inhibition effect against leukemia […] cells; format: functional, Homo sapiens; how it was run: as §1
[10] = Growth inhibition effect against colon LOVO-DOX cells; format: functional, Homo sapiens; how it was run: as §1
[11] = Growth inhibition effect against NSCL A-549 cells; format: functional, Homo sapiens; how it was run: as §1
[12] = Growth inhibition effect against ovarian tumor IGROV-ET cells; format: functional, Homo sapiens; how it was run: as §1

Row | SMILES | GI50 ([1]; Homo sapiens, IGROV) [µM] | GI50 ([3]; Homo sapiens, HT-29) [µM] | GI50 ([4]; Homo sapiens, SK-BR-3) [µM] | GI50 ([7]; Homo sapiens, SK-MEL-28) [µM] | GI50 ([8]; Homo sapiens, LNCaP) [µM] | GI50 ([9]; Homo sapiens, PANC-1) [µM] | GI50 (K562; Homo sapiens, K562) [µM] | GI50 ([10]; Homo sapiens, LOVO-DOX) [µM] | GI50 ([11]; Homo sapiens, A549) [µM] | GI50 ([12]; Homo sapiens, IGROV-ET) [µM] | GI50 [2] [µM] | GI50 [5] [µM] | GI50 [6] [µM] | also measured
1 | CC[C@H](C)[C@@H]1NC(=O)[C@H](C)NC(=O)[C@H](CC(C)C)N2C[C@@H](O)[C@@H](O)[C@H](NC(=O)[C@H](CC(N)=O)NC(=O)[C@H](Cc3ccccc3)NC(=O)[C@@H]3CCCN3C1=O)C2=O | 3.33 | 9.31 | 3.86 | 6.69 | 3.49 | 5.1 | 3.59 | 8.84 | 5.2 | 4.97 |  |  |  | GI50 ([2]; Homo sapiens, LoVo): 8.83 µM; GI50 ([5]; Homo sapiens, DU-145): 10.6 µM; GI50 ([6]; Homo sapiens, SK-OV-3): 4.99 µM
2 | CC[C@H](C)[C@@H]1NC(=O)[C@H](C)NC(=O)[C@H](CC(C)C)NC(=O)[C@H](CO)NC(=O)[C@H](CC(N)=O)NC(=O)[C@H](Cc2ccccc2)NC(=O)[C@@H]2CCCN2C1=O (stereo in doubt) [STYLOSTATIN 1] | 2.58 | 6.85 | 4.39 | 3.06 | 2.6 | 5.03 | 1.94 | 6.77 | 3.46 | 3.3 | 4.55 | 3.55 | 304 | 
3 | CC[C@H](C)[C@@H]1NC(=O)[C@H](C)NC(=O)[C@H](CC(C)C)NC(=O)[C@H](CO)NC(=O)[C@H](CC(N)=O)NC(=O)[C@H](Cc2ccccc2)NC(=O)[C@@H]2CCCN2C1=O (stereo in doubt; 2) [STYLOSTATIN 1] |  |  |  |  |  |  |  |  |  |  | 11.5 | 8.44 | 3.77 | GI50 [1]: 3.35 µM; GI50 [3]: 7.13 µM; GI50 [4]: 4.16 µM; GI50 [7]: 4.64 µM; GI50 [8]: 2.44 µM; GI50 [9]: 4.97 µM; GI50 (K562): 3.42 µM; GI50 [10]: 8.52 µM; GI50 [11]: 4.28 µM; GI50 [12]: 4.29 µM
